In test [1] the test system is RPMI-8226. Kind of test: Induction of ROS accumulation in human RPMI-8226 cells incubated for 2 hrs by ELISA (reference value: 26.06 +/- […]). In kind it is functional. Background: In an ELISA, binding on a coated surface is turned into a signal by an enzyme label.
For the next test, the target named is Histone deacetylase 1 (Homo sapiens, UniProt Q13547). Kind of test: Inhibition of HDAC1 in human RPMI-8226 cells incubated for 2 hrs by ELISA. In kind it is cell-based. A digest of the protocol: (§1)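 Target levels measured by ELISA kits in RPMI-8226 cells. Cells were seeded and grown 24 h at 37 °C, then exposed 72 h to a semi-log series of concentrations. Sample was incubated 2 h at 37 °C, followed by detection reagents A and B (1 h each), TMB substrate and stop solution, with OD read at 450 nm. IC50 was taken from sigmoidal dose-response nonlinear regression of % activity.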

The target in a further test is Histone deacetylase 2 (Homo sapiens, UniProt Q92769). Kind of test: Inhibition of HDAC2 in human RPMI-8226 cells incubated for 2 hrs by ELISA. In kind it is cell-based. A digest of the protocol:
as §1

The next test deals with Histone deacetylase 3 (Homo sapiens, UniProt O15379). Kind of test: Inhibition of HDAC3 in human RPMI-8226 cells incubated for 2 hrs by ELISA. In kind it is cell-based. A digest of the protocol: as §1
A further test addresses T1, Histone deacetylase 8 (Homo sapiens, UniProt Q9BY41).
T1 sequence (Q9BY41 whole entry): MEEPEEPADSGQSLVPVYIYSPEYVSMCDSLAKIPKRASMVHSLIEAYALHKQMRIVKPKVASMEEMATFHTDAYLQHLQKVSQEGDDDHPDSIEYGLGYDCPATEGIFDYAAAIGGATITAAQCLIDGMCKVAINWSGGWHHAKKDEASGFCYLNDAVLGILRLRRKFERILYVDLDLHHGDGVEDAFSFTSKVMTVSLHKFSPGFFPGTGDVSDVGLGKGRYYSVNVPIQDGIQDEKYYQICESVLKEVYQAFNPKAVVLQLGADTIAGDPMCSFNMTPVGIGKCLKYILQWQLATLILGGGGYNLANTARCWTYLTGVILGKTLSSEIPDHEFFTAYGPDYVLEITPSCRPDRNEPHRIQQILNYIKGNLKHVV
Kind of test: Inhibition of HDAC8 in human RPMI-8226 cells incubated for 2 hrs by ELISA. In kind it is cell-based. A digest of the protocol:
as §1

The test system of test [2] is RPMI-8226. Kind of test: Induction of apoptosis in human RPMI-8226 cells assessed as BAX level incubated for 24 hrs by ELISA (reference value: 56 +/- […]). In kind it is functional.
The test system of test [3] is RPMI-8226. Kind of test: Induction of apoptosis in human RPMI-8226 cells assessed as Bcl-2 level incubated for 24 hrs by ELISA (reference value: 4.857 +/- […]). In kind it is functional.
Test [4] relates to RPMI-8226. Kind of test: Induction of apoptosis in human RPMI-8226 cells assessed as PARP-1 level incubated for 24 hrs by ELISA (reference value: 0.151 +/- […]). In kind it is functional.
Test [5] concerns RPMI-8226. Kind of test: Induction of apoptosis in human RPMI-8226 cells assessed as Caspase-3 level incubated for 24 hrs by ELISA (reference value: 35.3 pg/ml). In kind it is functional.
Test [6] relates to RPMI-8226. Kind of test: Induction of apoptosis in human RPMI-8226 cells assessed as Caspase-7 level incubated for 24 hrs by ELISA (reference value: 0.359 +/- 0.016 ng/ml). In kind it is functional.
The test system of test [7] is RPMI-8226. Kind of test: Induction of apoptosis in human RPMI-8226 cells assessed as Caspase-9 level incubated for 24 hrs by ELISA (reference value: 1.63 +/- […]). In kind it is functional.
For test [8], the target named is Epidermal growth factor receptor (Homo sapiens, UniProt P00533). Kind of test: Inhibition of EGFR in human RPMI-8226 cells incubated for 2 hrs by ELISA. In kind it is cell-based.
The target of test [9] is Vascular endothelial growth factor receptor 2 (Homo sapiens, UniProt P35968). Kind of test: Inhibition of VEGFR2 in human RPMI-8226 cells incubated for 2 hrs by ELISA. In kind it is cell-based.
A further test addresses Tubulin. Kind of test: Inhibition of Tubulin in human RPMI-8226 cells incubated for 2 hrs by ELISA. In kind it is cell-based. A digest of the protocol:
as §1

Structures are written as SMILES.

One may read the IC50 as the point on the concentration scale where inhibition reaches its midpoint. High values mean weaker potency, low ones greater potency.

Sequence of Histone deacetylase 2 (Q92769 whole entry): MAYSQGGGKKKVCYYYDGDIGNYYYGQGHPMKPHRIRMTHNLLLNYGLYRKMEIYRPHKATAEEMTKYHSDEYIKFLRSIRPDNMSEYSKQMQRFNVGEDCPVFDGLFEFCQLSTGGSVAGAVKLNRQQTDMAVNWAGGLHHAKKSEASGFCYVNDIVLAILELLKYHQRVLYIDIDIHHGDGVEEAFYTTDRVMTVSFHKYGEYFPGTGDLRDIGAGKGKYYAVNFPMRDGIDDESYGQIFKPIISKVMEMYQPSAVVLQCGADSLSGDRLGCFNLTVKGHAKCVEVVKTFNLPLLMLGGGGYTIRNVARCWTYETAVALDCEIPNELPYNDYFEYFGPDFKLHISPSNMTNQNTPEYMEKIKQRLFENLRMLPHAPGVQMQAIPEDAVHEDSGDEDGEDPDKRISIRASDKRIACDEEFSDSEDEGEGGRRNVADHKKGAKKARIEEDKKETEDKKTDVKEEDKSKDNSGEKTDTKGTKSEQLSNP
Sequence of Histone deacetylase 1 (Q13547 whole entry): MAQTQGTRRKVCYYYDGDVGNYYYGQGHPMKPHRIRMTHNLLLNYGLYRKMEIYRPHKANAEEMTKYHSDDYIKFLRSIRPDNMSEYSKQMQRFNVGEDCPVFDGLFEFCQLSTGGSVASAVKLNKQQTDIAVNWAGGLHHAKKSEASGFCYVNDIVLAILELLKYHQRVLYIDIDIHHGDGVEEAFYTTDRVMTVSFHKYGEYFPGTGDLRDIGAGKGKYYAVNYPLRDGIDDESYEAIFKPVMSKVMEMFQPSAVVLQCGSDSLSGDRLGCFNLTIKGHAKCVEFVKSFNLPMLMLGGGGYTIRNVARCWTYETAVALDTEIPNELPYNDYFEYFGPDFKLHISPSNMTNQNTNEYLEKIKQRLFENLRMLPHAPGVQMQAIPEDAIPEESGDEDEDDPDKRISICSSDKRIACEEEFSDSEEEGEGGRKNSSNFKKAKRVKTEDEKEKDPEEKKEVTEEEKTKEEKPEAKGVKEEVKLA
Sequence of Histone deacetylase 3 (O15379 whole entry): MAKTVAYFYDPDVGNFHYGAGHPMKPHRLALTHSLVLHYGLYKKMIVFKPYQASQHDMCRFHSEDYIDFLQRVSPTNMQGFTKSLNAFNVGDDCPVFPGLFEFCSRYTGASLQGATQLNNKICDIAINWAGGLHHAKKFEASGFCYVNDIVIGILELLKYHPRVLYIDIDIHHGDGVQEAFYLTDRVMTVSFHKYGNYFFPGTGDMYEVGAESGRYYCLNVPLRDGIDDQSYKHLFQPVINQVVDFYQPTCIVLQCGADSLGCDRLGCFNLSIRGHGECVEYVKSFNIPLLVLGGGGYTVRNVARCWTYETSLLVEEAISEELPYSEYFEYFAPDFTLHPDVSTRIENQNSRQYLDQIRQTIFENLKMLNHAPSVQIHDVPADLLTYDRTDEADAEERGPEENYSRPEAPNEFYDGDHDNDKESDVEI
Sequence of Epidermal growth factor receptor (P00533 whole entry): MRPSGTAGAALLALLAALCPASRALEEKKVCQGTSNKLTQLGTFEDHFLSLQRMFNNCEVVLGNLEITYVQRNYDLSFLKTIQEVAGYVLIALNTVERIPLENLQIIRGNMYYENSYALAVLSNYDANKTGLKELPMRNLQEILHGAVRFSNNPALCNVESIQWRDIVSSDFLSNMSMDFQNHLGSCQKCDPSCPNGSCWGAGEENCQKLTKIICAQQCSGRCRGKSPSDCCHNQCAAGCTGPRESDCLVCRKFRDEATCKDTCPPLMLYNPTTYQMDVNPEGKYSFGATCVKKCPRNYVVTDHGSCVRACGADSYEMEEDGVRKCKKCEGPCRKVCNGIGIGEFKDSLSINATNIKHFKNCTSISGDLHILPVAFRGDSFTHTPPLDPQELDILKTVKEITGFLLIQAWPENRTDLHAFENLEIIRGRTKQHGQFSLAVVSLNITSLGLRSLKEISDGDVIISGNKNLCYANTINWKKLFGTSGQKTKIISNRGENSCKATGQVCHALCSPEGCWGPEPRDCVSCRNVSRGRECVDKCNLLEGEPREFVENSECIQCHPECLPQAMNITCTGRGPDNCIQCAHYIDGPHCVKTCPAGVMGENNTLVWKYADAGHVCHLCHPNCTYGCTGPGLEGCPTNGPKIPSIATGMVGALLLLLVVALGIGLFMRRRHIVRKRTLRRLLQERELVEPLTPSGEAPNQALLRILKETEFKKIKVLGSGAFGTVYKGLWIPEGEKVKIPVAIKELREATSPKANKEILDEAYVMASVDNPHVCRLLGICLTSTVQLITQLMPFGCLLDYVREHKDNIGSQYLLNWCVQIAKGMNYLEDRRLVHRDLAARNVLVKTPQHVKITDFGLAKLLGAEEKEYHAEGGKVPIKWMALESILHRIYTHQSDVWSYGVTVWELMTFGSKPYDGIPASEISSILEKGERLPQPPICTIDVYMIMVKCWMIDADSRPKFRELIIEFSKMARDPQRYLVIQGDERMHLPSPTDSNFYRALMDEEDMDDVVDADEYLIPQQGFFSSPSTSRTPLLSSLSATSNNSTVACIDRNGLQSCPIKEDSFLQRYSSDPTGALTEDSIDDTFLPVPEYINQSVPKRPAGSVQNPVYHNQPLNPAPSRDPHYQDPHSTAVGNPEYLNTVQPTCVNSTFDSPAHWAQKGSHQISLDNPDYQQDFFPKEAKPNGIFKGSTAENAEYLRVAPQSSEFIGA
Sequence of Vascular endothelial growth factor receptor 2 (P35968 whole entry): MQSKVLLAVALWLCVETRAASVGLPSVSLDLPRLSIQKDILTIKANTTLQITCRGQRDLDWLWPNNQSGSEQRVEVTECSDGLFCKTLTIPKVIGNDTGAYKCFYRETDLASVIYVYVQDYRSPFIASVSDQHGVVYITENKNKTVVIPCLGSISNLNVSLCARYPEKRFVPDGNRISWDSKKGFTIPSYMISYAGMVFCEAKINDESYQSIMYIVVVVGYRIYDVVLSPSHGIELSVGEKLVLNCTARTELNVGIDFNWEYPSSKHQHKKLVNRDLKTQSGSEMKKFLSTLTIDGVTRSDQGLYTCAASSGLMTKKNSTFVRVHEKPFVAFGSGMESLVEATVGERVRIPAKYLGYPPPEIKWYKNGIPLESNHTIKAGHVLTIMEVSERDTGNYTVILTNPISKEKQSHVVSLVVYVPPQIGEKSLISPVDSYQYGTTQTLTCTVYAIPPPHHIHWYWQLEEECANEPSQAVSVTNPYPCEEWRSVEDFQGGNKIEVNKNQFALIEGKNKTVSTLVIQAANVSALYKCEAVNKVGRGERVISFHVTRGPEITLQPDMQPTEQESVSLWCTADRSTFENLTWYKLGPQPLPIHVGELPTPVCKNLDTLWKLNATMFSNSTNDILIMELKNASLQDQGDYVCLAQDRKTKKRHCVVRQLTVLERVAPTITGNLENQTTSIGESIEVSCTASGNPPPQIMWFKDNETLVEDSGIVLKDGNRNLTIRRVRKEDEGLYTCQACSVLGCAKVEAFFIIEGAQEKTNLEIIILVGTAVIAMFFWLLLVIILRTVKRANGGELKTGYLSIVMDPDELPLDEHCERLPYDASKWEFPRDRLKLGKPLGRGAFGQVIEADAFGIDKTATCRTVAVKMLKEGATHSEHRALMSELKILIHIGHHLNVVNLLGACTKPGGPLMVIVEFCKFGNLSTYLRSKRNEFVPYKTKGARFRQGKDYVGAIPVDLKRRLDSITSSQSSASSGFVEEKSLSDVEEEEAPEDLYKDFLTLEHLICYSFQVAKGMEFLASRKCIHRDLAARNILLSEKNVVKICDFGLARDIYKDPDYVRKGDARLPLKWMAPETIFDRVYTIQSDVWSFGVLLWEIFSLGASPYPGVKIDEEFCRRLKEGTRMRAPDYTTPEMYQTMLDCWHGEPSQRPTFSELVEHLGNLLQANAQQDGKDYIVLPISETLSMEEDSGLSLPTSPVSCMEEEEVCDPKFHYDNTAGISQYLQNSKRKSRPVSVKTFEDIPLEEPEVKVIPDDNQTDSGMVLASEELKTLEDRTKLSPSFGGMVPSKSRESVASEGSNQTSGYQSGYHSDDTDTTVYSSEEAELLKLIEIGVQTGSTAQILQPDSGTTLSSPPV

The compound `COc1cc2ncnc(Nc3ccc(F)c(Cl)c3)c2cc1OCCCN1CCOCC1` [GEFITINIB] returned an Activity in the test on RPMI-8226 [1] of 80.92 pg/mL.

Take `CC(C)C[C@H](NC(=O)[C@H](Cc1ccccc1)NC(=O)c1cnccn1)B(O)O` [BORTEZOMIB]: the 50% inhibitory concentration (IC50) was determined as 0.62 µM against Histone deacetylase 1, 0.8 µM at Histone deacetylase 2, 1.18 µM at Histone deacetylase 3 and 0.072 µM at Histone deacetylase 8.

For the compound `CN[C@@H]1C[C@H]2O[C@@](C)([C@@H]1OC)n1c3ccccc3c3c4c(c5c6ccccc6n2c5c31)C(=O)NC4` [STAUROSPORINE], the Activity is 336.16 pg/mL in the test with RPMI-8226 [2]; 0.4081 ng/mL in the test on RPMI-8226 [3]; 0.245 ng/mL in the test on RPMI-8226 [4]; 449.8 pg/mL with RPMI-8226 [5]; 1.508 ng/mL in the test on RPMI-8226 [6]; 24.97 ng/mL with RPMI-8226 [7].

Turning to `COc1ccc(/C=C/C(=O)c2nnn(-c3ccc(Cl)cc3)c2C)cc1OC`, the IC50 on Histone deacetylase 1 came out at 1.53 µM; on Histone deacetylase 2, 2.9 µM; against Histone deacetylase 3, 3 µM; at Histone deacetylase 8 it was 0.047 µM; in test [8] it was 0.036 µM; in test [9], 0.388 µM. Besides, the IC50 against Tubulin was found to be 0.00977 µM.

Values taken from ChEMBL document CHEMBL4680183, “1,2,3-Triazole-Chalcone hybrids: Synthesis, in vitro cytotoxic activity and mechanistic investigation of apoptosis induction in multiple myeloma RPMI-8226” (Eur J Med Chem, 2020).
